Assays:
[1] = Drug metabolism in human ileum microsomes assessed as glucuronidation activity at 0.1 mM for 60 mins in presence of 3 mM UDP-GlcUA; format: ADME; settings: 1 h, 100 µM
Summary of the method: (§1)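 Microsomes from single donors (20 μg protein) incubated with 0.1 mM substrate and 3 mM UDP-GlcUA for 60 min at 37°C in Tris-HCl pH 7.4 buffer with 5 mM MgCl2, 5 mM saccharolactone and 2% DMSO. Glucuronide measured by HPLC; donor data summarized as box-and-whisker plots.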

[2] = target: T1, UDP-glucuronosyltransferase 1A7 (Homo sapiens, UniProt Q9HAW7); assay: Activity of human recombinant UGT1A7 expressed in baculovirus-infected Sf9 cells assessed as glucuronidation activity per mg of protein at 100 to 200 uM after 60 mins in presence of 3 mM UDP-GlcUA; format: ADME; settings: sf9, 1 h
T1 sequence (Q9HAW7 whole entry): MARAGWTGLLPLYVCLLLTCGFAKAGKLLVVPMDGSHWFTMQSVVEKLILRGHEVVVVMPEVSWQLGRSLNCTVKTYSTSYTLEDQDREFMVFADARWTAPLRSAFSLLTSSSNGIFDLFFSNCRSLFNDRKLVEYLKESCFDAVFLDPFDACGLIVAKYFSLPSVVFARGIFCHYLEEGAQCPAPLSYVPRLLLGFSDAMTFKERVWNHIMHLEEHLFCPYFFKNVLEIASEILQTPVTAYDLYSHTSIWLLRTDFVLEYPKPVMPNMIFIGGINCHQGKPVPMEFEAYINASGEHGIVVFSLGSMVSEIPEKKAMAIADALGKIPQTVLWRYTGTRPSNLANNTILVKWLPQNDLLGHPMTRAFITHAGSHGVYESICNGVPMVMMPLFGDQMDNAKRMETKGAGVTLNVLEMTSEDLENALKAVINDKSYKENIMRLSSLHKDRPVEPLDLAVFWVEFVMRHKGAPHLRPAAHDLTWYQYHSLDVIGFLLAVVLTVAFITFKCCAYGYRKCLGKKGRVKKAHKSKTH
Summary of the method: (§2)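 Screening: 5 μg recombinant UGT protein (His-tag levels normalized) in Tris-HCl pH 7.4, 5 mM MgCl2, 5 mM saccharolactone, 2% DMSO to permeabilize membranes. Substrate at 100 or 200 μM, added in water. Started with 3 mM UDP-GlcUA, 60 min at 37°C, stopped with ethanol, then centrifuged. Glucuronide quantified by reversed-phase C18 HPLC against the substrate response; triplicates.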

[3] = target: T1, UDP-glucuronosyltransferase 1A7; assay: Drug metabolism assessed as human recombinant UGT1A7-mediated compound formation treated with C-1305 for 60 mins by ESI-MS/UV-vis spectroscopy in presence of 3 mM UDP-GlcUA; format: ADME; settings: recombinant enzyme, 1 h
Summary of the method: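 His-tagged recombinant human UGT expressed in baculovirus-infected insect cells, levels normalized by anti-His Western blot; 5 μg membrane protein incubated 60 min at 37°C in […] pH 7.4, 5 mM MgCl2, 5 mM saccharolactone, 2% DMSO, substrate 100 or 200 μM; started with UDP-GlcUA; ethanol stop, centrifuged; supernatant by reversed-phase HPLC-UV/ESI-MS; glucuronide confirmed by β-glucuronidase hydrolysis; triplicate.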

Liver microsome = assay: Drug metabolism in human liver microsomes assessed as glucuronidation activity at 0.2 mM for 60 mins by ESI-MS analysis in presence of 3 mM UDP-GlcUA; format: ADME; settings: 1 h, 200 µM
Summary of the method: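 Single-donor liver or intestinal microsomes (20 μg total protein) incubated with 0.2 mM substrate and 3 mM UDP-GlcUA for 60 min at 37°C in Tris-HCl pH 7.4, MgCl2, saccharolactone, 2% DMSO. Ethanol stop, centrifuged, HPLC analysis; triplicates.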

[4] = Drug metabolism in human intestinal microsomes assessed as glucuronidation per mg of protein after 60 mins by Michaelis-Menten equation in presence of 3 mM UDP-GlcUA; format: ADME, Intestine, Microsome; settings: 1 h
Summary of the method: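 Recombinant UGT membrane protein (5 μg; His-tagged UGT1A levels normalized by anti-His Western blot) or single-donor microsomes (20 μg) incubated with substrate 5–1000 μM and 3 mM UDP-GlcUA in […] pH 7.4, 5 mM MgCl2, 5 mM saccharolactone, 2% DMSO, 60 min, 37°C. Ethanol stop, centrifuged, HPLC-UV. Initial velocities fitted to Michaelis-Menten, Hill or substrate-inhibition models; three determinations.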

[5] = target: T2, UDP-glucuronosyltransferase 1A1 (Homo sapiens, UniProt P22309); assay: Activity of human recombinant UGT1A1 expressed in baculovirus-infected Sf9 cells assessed as glucuronidation activity per mg of protein at 100 to 200 uM after 60 mins in presence of 3 mM UDP-GlcUA; format: ADME; settings: sf9, 1 h; summary of the method: as §2
T2 sequence (P22309 whole entry): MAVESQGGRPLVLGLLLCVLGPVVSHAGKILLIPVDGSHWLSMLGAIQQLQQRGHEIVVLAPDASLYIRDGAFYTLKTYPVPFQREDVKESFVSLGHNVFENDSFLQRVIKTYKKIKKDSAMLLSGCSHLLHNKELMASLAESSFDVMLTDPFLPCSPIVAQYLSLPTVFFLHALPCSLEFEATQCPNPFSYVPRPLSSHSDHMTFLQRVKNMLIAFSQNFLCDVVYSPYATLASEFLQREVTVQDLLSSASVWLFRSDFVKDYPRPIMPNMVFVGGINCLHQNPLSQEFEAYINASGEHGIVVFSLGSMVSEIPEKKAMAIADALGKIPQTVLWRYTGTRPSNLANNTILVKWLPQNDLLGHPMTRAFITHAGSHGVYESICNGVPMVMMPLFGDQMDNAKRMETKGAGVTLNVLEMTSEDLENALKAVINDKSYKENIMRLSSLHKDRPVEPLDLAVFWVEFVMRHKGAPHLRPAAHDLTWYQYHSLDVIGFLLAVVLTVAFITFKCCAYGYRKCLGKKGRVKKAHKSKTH

[6] = Drug metabolism in human stomach microsomes assessed as glucuronidation activity at 0.1 mM for 60 mins in presence of 3 mM UDP-GlcUA; format: ADME; settings: 1 h, 100 µM; summary of the method: as §1
[7] = target: T1, UDP-glucuronosyltransferase 1A7; assay: Drug metabolism assessed as human recombinant UGT1A7-mediated compound formation treated with C-1311 for 60 mins by ESI-MS/UV-vis spectroscopy in presence of 3 mM UDP-GlcUA; format: ADME; settings: recombinant enzyme, 1 h

Row | Drug metabolism [3] | Compound | Drug metabolism [1] | Drug metabolism [2] | Drug metabolism (Liver microsome) | Vmax [4] | Drug metabolism [5] | Drug metabolism [6] | Drug metabolism [7]
1 | metabolite_detected | CN(C)CCCNc1ccc2nnn3c4ccc(O)cc4c(=O)c1c23 | metabolite_detected | 0.2 nmol/min/mg | metabolite_detected | 0.413 nmol/min/mg | < 0.1 nmol/min/mg | metabolite_detected | –
2 | – | CCN(CC)CCNc1ccc2ncn3c4ccc(O)cc4c(=O)c1c23 [C-1311] | metabolite_detected | 0.2 nmol/min/mg | metabolite_detected | 0.823 nmol/min/mg | < 0.1 nmol/min/mg | metabolite_detected | metabolite_detected

Reference: ChEMBL document CHEMBL3526062, “Role of human UDP-glucuronosyltransferases in the biotransformation of the triazoloacridinone and imidazoacridinone antitumor agents C-1305 and C-1311: highly selective substrates for UGT1A10” (Drug Metab Dispos, 2012)
